Measurements of several laboratories.
Compare with care: the assays were run in different laboratories.
Target: Mitogen-activated protein kinase kinase kinase 5 (MAP3K5, Homo sapiens, UniProt Q99683)
Sequence (Q99683 1-1374, as in one of the studies): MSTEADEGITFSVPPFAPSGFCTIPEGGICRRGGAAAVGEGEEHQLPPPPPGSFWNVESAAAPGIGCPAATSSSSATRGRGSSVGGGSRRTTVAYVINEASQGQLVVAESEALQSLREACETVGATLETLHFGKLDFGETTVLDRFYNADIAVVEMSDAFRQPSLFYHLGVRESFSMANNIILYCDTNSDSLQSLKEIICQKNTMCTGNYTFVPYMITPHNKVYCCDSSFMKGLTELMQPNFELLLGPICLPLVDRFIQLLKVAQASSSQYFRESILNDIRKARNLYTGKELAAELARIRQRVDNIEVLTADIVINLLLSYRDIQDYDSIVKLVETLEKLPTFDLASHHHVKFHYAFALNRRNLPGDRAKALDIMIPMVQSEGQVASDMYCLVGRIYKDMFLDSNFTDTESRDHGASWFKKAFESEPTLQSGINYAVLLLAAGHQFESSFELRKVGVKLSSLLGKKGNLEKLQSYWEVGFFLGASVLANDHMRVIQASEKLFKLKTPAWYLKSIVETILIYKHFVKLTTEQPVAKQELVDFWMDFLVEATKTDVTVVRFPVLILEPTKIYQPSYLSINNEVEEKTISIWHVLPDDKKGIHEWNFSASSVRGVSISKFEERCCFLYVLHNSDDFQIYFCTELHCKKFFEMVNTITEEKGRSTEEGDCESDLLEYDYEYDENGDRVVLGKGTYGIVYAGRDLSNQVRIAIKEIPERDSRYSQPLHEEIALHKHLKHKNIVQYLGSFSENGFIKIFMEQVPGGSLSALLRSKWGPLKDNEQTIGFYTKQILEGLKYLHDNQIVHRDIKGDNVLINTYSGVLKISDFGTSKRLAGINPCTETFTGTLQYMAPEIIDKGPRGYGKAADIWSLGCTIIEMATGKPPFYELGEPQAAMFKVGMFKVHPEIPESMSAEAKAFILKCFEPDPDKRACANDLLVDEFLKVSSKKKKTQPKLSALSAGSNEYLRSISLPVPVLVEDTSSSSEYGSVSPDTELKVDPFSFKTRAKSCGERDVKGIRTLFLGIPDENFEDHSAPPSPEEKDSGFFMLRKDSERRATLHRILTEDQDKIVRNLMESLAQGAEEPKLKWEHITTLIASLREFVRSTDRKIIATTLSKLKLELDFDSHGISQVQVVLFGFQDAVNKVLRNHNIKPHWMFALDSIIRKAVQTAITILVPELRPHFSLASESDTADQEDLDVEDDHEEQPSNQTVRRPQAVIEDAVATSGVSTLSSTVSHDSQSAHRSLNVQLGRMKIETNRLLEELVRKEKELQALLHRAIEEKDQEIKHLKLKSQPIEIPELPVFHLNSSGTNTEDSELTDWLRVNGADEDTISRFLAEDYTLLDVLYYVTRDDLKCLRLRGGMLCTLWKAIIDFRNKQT

SMILES	read-out	method	tested at	remaining binding [%]
Cn1cc(Cl)c2c(Oc3c(F)cc(Nc4cc(Cl)nc(N)n4)cc3F)ccnc21	cell-free assay	competition with immobilised ligand	0.1 µM	97
N[C@H]1CCN(c2nccc(-c3cnn4ncccc34)n2)C1	binding		1 µM	99
CNC(=O)[C@@H]1CC[C@@H](n2c(-c3ccc4cnccc4c3)nc3ccc(C(=O)NCc4cccc(C(N)=O)c4)cc32)C1	binding	competition with immobilised ligand	1 µM	92
Cc1cnc(Nc2ccc(C(=O)N3CCC(N4CCCC4)CC3)cc2)nc1-c1cc2ccccc2s1	binding	competition with immobilised ligand	1 µM	100
CC1CCCN1c1nccc(-c2cnn3ncccc23)n1 (stereo not drawn)	binding		1 µM	79
CCCOc1ccc([C@@H]2[C@@H](C(=O)O)[C@H](c3ccc4c(c3)OCO4)CN2CC(=O)Nc2c(CC)cccc2CC)cc1	cell-free assay	competition with immobilised ligand	1 µM	97
COc1cnc(Nc2cccc(S(N)(=O)=O)c2)nc1N1CCN(c2ccccc2)C(=O)C1	binding	competition with immobilised ligand	1 µM	100
O=C(NCCCN1CCOCC1)c1ccc(Nc2ncc(Cl)c(-c3ccc(Cl)s3)n2)cc1	binding	competition with immobilised ligand	1 µM	100
COCCOc1nc(-c2ccc(Cl)nc2)nc2c1CN(C(=O)c1ncn3ccccc13)CC2	cell-free assay	competition with immobilised ligand	0.1 µM	84
FC(F)(F)Oc1cccc(-c2cnc3ccc(-c4ccncc4)nn23)c1	cell-free assay	competition with immobilised ligand	5 µM	100
COc1ccnn2ncc(-c3ccnc(N(C)C)n3)c12	binding		1 µM	100
O=C(c1ccc(Nc2ncc(Cl)c(-c3cc4ccccc4s3)n2)cc1)N1CCC(N2CCCC2)CC1	binding	competition with immobilised ligand	1 µM	100
Cc1nc(N2CC[C@@H](O)C2)ncc1-c1cc(C(F)(F)F)cc2[nH]ncc12	binding	competition with immobilised ligand	1 µM	100
C=CC(=O)N1CCC(C(=O)NCC(=O)N2CCN(c3nc(-c4cnc(N)nc4C(F)F)nc(N4CCOCC4)n3)CC2)CC1	binding	competition with immobilised ligand	1 µM	100
O=C(NCC1CCOCC1)c1n[nH]cc1NC(=O)c1c(F)cccc1F	binding	competition with immobilised ligand	1 µM	87
CN(c1nccc(-c2cnn3ncccc23)n1)C1CC1	binding		1 µM	100
CNC(=O)Nc1ccc2c(c1)CC[C@@]21OC(=O)N(CC(=O)N(Cc2ccc(F)cc2)[C@@H](C)C(F)(F)F)C1=O	cell-free assay	competition with immobilised ligand	1 µM	94
F[C@@H]1CCN(c2nccc(-c3cnn4ncccc34)n2)C1	binding		1 µM	83
C[C@H](c1ccnc(Nc2nc3ccc(-c4cc(N(C)C)ncn4)cc3[nH]2)c1)N1CCN(C(=O)CC(F)(F)F)CC1	cell-free assay	competition with immobilised ligand	0.1 µM	100
C[C@H]1CCN(c2nccc(-c3cnn4ncccc34)n2)C1	binding		1 µM	100
C[C@@H](c1ccc(-n2cnc3c(N)ncnc32)cc1)N1CCc2nn(C)c(Cc3ccccc3)c2C1=O	binding	competition with immobilised ligand	0.1 µM	95
